# High-throughput results as filed in PubChem BioAssay.
# ABCB1 block = blocks JC-1 efflux by human ABCB1 transporter. P08183. CCRF-Adr cells, flow cytometry. inhibition, % at 6.6 µM. hit rate 0.067% among 190,000. AID 1326; in the data active means inhibition above about 40%;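 further: 0% = vehicle and 100% = reference inhibitor; higher value means more JC-1 retained so stronger ABCB1 efflux block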
# ABCG2 inh = human ABCG2 inhibition, ABCB1 as counter-screen; AID 1325; hit rate 0.1% among 190,000; Q9UNQ0; inhibition, % at 6.6 µM; IgMXP3 cells, JC-1 efflux, flow cytometry;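 active means inhibition above 80%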;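 further: 0% = DMSO and 100% = nicardipine control wells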
#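 Read-out basis: Efflux inhibition in percent versus controls | Test system: ABCG2 IgMXP3 and barcoded ABCB1 CCRF-Adr cell mix | Quantity: 3 million cells/mL in well | Schedule: 10 min at 25 °C | Control set: Nicardipine as high control, DMSO as low control | Reagent: JC-1 as fluorescent efflux pump substrate | Signal: Flow cytometry of retained JC-1 fluorescence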
# PKD1 inh = blocks activity of human protein kinase D1; Q15139; PKD1 kinase fluorescence polarization assay; inhibition, % (concentration not given with the values); hit rate 0.056% among 200,000
# GSH fluor = compound fluoresces at 488/530 nm on GSH beads | GSH beads flow cytometry, compound fluorescence 488/530 nm; stronger effect = higher value | fluorescence (KMESF) at 10 µM | hit rate 0.25% among 190,000; in the data active means fluorescence above about 89;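 further: glutathione beads carrying GST-tagged Bcl family fusion proteins plus one bare bead set; values are compound well signal with DMSO vehicle wells as background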
# Avidin fluor = compound fluoresces at 488/530 nm on avidin beads; hit rate 0.38% among 220,000; compound fluorescence 488/530 nm, flow cytometry; stronger effect = higher value; fluorescence (KMESF) at 10 µM; in the data active means fluorescence above about 47
# Lmaj promast = reduces viability of Leishmania major promastigotes; inhibition, % at 10 µM; resazurin fluorescence viability; hit rate 9% among 200,000;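 further: promastigotes grown with compound for 44 hours at 28 °C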
# * hit, by the source's call; . = no result shown. The entries come from a sample that favours hits as a whole. Unless noted, no stated cut-off is given here; in the data, active means inhibition above about 50%; inactive means the rest.
SMILES,ABCB1 block,ABCG2 inh,PKD1 inh,GSH fluor,Avidin fluor,Lmaj promast
O=C(C1CC1)N1CCc2cc(S(=O)(=O)NC3CCN(Cc4ccccc4)CC3)ccc21,3,6,-10,14,21,59*
COC(=O)C1=C(C)NC(=S)NC1c1ccc(-c2cc(Cl)ccc2Cl)o1 (centres undefined),.,.,.,.,6,.
C/C(=N\NC(=O)CSc1nc2ccccc2s1)c1ccco1,1,-4,-8,408*,29,1
C=CCN1C(=O)/C(=C\c2ccc(Oc3nc(N4CCOCC4)nc(N4CCOCC4)n3)c(OC)c2)SC1=S,5,2,-2,20,10,54*
CC(NS(=O)(=O)c1ccc(CCC(=O)NCc2cccnc2)cc1)c1ccccc1 (centres undefined),0,0,2,31,11,74*
CCCc1nc2c(sc3nc4c(cc32)COC(C)(C)C4)c(=O)n1CCN(CC)CC,8,5,-8,21,8,15
COc1ccc2[nH]c(=O)c(CN(Cc3nnnn3Cc3ccc(F)cc3)CC3CCCO3)cc2c1 (centres undefined),0,1,-2,12,105*,23
CC(C)Oc1ccc(Nc2ncnc3ccccc23)cc1,2,8,-3,15,12,56*
Cc1ccc(C(=O)N2CCN(c3ccc([N+](=O)[O-])c(N4CCOCC4)c3)CC2)cc1,1,9,7,4,14,8
COC(=O)C1=C(C)N(c2ccc(F)cc2)/C(=C/c2ccc(O)cc2)C1=O,1,5,3,21,8,34
C[N+]1(CC(=O)Nc2ccccc2Cl)CCN(C(=O)c2cccs2)CC1,1,4,3,27,15,-3
CCN1CCN(CCNC(=O)CSCc2nc(-c3ccc(OC)c(OC)c3)oc2C)CC1,-2,21,-4,35,11,88*
C[C@@H]1CN(C2CCN(Cc3nc(C(c4ccccc4)c4ccccc4)no3)CC2)C[C@H](C)O1,1,1,-6,11,17,85*
O=[N+]([O-])c1ccc(C[n+]2cccc3ccccc32)cc1,0,-1,-5,11,11,-2
CCCCCCCC[n+]1c(C)n(-c2ccccc2)c2ccc(NC(C)=O)cc21,0,0,-3,13,9,99*
CCCCN(C(=O)NC(=O)Nc1ccc(C)cn1)S(C)(=O)=O,0,-1,-2,17,10,-5
CC(=O)Nc1cc(-c2ccc(Cl)cc2)[nH]n1,0,6,2,9,8,33
CNc1ccc(Br)cc(C(=O)/C=C/c2cccc(OC)c2OC)c1=O,0,-3,20,9,4,48
C=CCc1ccccc1OCC(O)CNC(C)C (centres undefined),3,17,-7,20,7,2
Cc1ccc(/C=N/NC(=O)CSc2nc3ccccc3c(=O)n2-c2ccccc2C)s1,1,2,-2,14,10,14
Cc1c(NC(=O)/C(C#N)=C/c2cccs2)c(=O)n(-c2ccccc2)n1C,0,5,-3,6,8,67*
O=C(c1cnn2c(C(F)(F)F)cc(-c3ccc4c(c3)OCO4)nc12)N1CCCC1,4,46,-10,30,7,77*
O=C(Nc1ccc(Cl)cc1)N1CCCN(Cc2ccccc2F)C1,0,0,8,4,8,57*
CSc1nsc(SCC(=O)Nc2nc3ccccc3s2)n1,0,6,3,11,11,63*
CC(O)CNCc1ccccc1C(F)(F)F (centres undefined),0,1,-4,22,6,-10
SMILES,ABCB1 block,ABCG2 inh,PKD1 inh,GSH fluor,Avidin fluor,Lmaj promast
O=C(O)CSc1ncnc2scc(-c3ccc(Br)cc3)c12,.,.,.,.,6,.
COc1ccc(Nc2nc(N)nc(CN3CCC(Cc4ccccc4)CC3)n2)cc1,1,4,-3,27,7,87*
CCOC(=O)c1c(NC(=O)C2=C(C)NC(=S)NC2c2ccc(F)cc2)sc(C)c1C (centres undefined),2,2,4,10,4,82*
COc1ccc(CCNC(=O)/C(C#N)=C2\N=C(NC(=O)c3ccco3)c3ccccc32)cc1,.,.,.,.,6,.
Cc1cccc(CC(Cc2nc3ccccc3[nH]2)c2nc3ccccc3[nH]2)c1 (centres undefined),0,1,-7,27,6,93*
OCCC1CN(Cc2nc(-c3ccccc3)cs2)CCN1C1CCCC1 (centres undefined),0,1,-5,10,9,84*
